Read-outs that look alike come from different tables or passages of the source.
Columns and labels:
[1] = system: HIV-1; details: cited from earlier work
[2] = molecular target: HIV-1 CA CTD (Human immunodeficiency virus type 1 group M subtype B, UniProt P12493); test: HTRF-based CAI binding competition assay; details: for inhibition at 50 µM: read-out: inhibition of CA CTD-CAI HTRF signal
[3] = system: Gag polyprotein processing; test: Anti-p24 western blot of infected MT-4 cell lysates; format: cell-based; details: MT-4 cells, 3 days of HIV-1IIIB replication, anti-p24 immunoblotting
[4] = system: C8166 cells; test: MTT cytotoxicity assay; format: cell-based, Human; details: 3 days
How it was run: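 C8166 T cells were maintained in RPMI 1640 with 10% FBS, penicillin and streptomycin. They were seeded at 4×10^4/well with serially diluted test compound and kept at 37°C, 5% CO2. Viability was measured by MTT after 3 days, and the 50% cytotoxic concentration was calculated.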

[5] = molecular target: WT CA protein (Human immunodeficiency virus type 1 group M subtype B, UniProt P12493); test: In vitro CA assembly assay; format: biochemical, HIV-1; details: 50 μM CA-WT, NaCl-dependent assembly, OD 350 nm
How it was run: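 Full-length WT CA (E. coli, pET11a) was dialysed into 50 mM sodium phosphate, pH 8.0, and mixed with test compound in 500 μl of that buffer. Assembly was started by adding 500 μl of the same buffer containing 4 M NaCl, pH 8.0. OD350 was read every 20 s for 30 min.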

[6] = molecular target: CAI-biotin peptide (biotinylated capsid assembly inhibitor peptide); test: BLI
[7] = molecular target: GST-tagged HIV-1 capsid C-terminal domain (GST-CA CTD) (HIV-1); test: AlphaScreen or HTRF

**Q.** For `Cc1ccnc(SCc2nc3ccccc3s2)n1` [BMMP], which EC50 ([1]; ref Urano et al., 2011) is on record?
**A.** 20 to 50 µM

**Q.** Which EC50 ([1]; ref Tang et al. 2003) does the source give for `Cc1ccc(NC(=O)NCCSCc2ccc(CN(C)C)o2)cc1Cl` [CAP-1] here?
**A.** ~70 µM

**Q.** With `CO[C@H]1[C@H](OC(=O)c2ccc(C)[nH]2)[C@H](O)[C@@H](Oc2ccc3c(O)c(NC(=O)c4c[nH]c(C(=O)Nc5c(O)c6ccc(O[C@H]7OC(C)(C)[C@@H](OC)[C@H](OC(=O)c8ccc(C)[nH]8)[C@@H]7O)c(C)c6oc5=O)c4C)c(=O)oc3c2C)OC1(C)C` [Coumermycin A1] as the compound, how does the EC50 ([1]; ref Chen et al., 2016, Vozzolo et al. 2010) read?
**A.** 8 µM

**Q.** With `O=c1c2ccccc2[se]n1-c1ccccc1` [Ebselen] as the compound, how does the inhibition at 50 µM [2] read?
**A.** < 3.2%

**Q.** And the EC50 ([1]; ref Thenin-Houssier et al., 2016)?
**A.** 3.37 µM

**Q.** With `C[C@H](CCC(=O)NCC(=O)O)[C@H]1CC[C@H]2[C@@H]3CC[C@@H]4C[C@H](O)CC[C@]4(C)[C@H]3C[C@H](O)[C@]12C` [GDC, glycodeoxycholate] as the compound, how does the inhibition at 50 µM [2] read?
**A.** < 20%

**Q.** And the EC50 ([1]; ref Lampel et al., 2015)?
**A.** 3.12 µM

**Q.** Which EC50 ([1]; ref Blair et al., 2010, Shi et al., 2011) does the source give for `Cc1[nH]c2ccccc2c1CC(=O)N[C@@H](Cc1ccccc1)C(=O)N(C)c1ccccc1` [PF-3450074 (PF74)] here?
**A.** 0.3 to 0.6 µM

**Q.** Which inhibition at 50 µM [2] does the source give for `C[C@H](CCC(=O)NCCS(=O)(=O)O)[C@H]1CC[C@H]2[C@@H]3[C@H](O)C[C@@H]4C[C@H](O)CC[C@]4(C)[C@H]3C[C@H](O)[C@]12C` [TA, taurocholic acid] here?
**A.** < 20%

**Q.** Which “inhibition of CA CTD-CAI HTRF signal” value ([2]; compound at 50 μM) does the source give for `Cc1cc(C=C2C(=O)C=CC2=O)cc(C)c1O` [TX-1918] here?
**A.** > 70%

**Q.** What about the “effect on CA p24 production / Gag Pr55 processing” value [3] of the same compound?
**A.** significant reductions in proteolyzed CA p24 with increasing concentrations

**Q.** What about the CC50 [4] of the same compound?
**A.** 20.8 µM

**Q.** What about the “effect on in vitro CA assembly” value [5] of the same compound?
**A.** inhibited CA assembly in vitro

**Q.** Which inhibition at 50 µM [2] does the source give for `CC(=O)Nc1cccc(-n2c(=O)n(C3CC3)c(=O)c3c(Nc4ccc(I)cc4F)n(C)c(=O)c(C)c32)c1` [trametinib] here?
**A.** < 3.2%

**Q.** For “GST-tagged HIV-1 capsid C-terminal domain (GST-CA CTD) (domain or fragment)”, which Kd [6] is on record?
**A.** 0.007 µM

**Q.** What about the koff [6] of the same compound?
**A.** 0.000152 s⁻¹

**Q.** For “untagged CAI peptide (capsid assembly inhibitor)”, which IC50 [7] is on record?
**A.** 6.5 µM
